Only some compounds are listed: those with a hit (about 2.6% of all), similar ones and a draw of the others.
FGF22 binding: binders of human FGF22 protein, primary screen, FGF22 synaptogenesis inhibitor project, biophysical, thermal shift, single point; activity (Tm shift, normalised), % at 9.99 µM; recombinant FGF22 thermal shift, SYPRO orange fluorescence; percent of sucrose octasulfate shift, DMSO zero; 1.5% of 340,000 active;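 active = mean Tm shift, scaled 0 neutral to 100 positive control, at about 1.3% or above, every replicate too, limit read from the data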
Target sequence (Q9HCT0 whole entry, looked up): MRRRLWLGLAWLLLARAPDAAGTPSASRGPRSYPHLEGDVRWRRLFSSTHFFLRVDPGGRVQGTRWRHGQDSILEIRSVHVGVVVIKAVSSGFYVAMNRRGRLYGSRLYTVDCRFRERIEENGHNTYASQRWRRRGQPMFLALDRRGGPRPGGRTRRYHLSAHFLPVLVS
UCH37 inh: inhibitors of human UCH37 deubiquitinase, primary screen, biochemical, Ub-AMC cleavage, fluorescence; Ubiquitin carboxyl-terminal hydrolase isozyme L5 (Homo sapiens), Q9Y5K5; purified proteasome/UCH37; inhibition, % (test concentration not listed); 0.33% of 330,000 active;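 active = mean inhibition over replicate wells above about 20%, limit read from the data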
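Schedule: 30 min plus 25 min, room temperature / Material: human UCH37 within purified proteasomes / Technique: AMC fluorescence intensity at 355/460 nm / Buffer or medium: pH 7.4 Tris-HCl (50 mM) with ovalbumin, ATP-MgCl2, DTT / Controls: wells without proteasome as full block, compound-free enzyme plus substrate as uninhibited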
SIRT5 block: SIRT5 desuccinylase inhibitors, primary screen, biochemical, fluorescence imaging, single point, set 5. AID 652115, 2013. NAD-dependent protein deacylase sirtuin-5, mitochondrial (Homo sapiens), Q9NXA8. 1.1% of 330,000 active. inhibition, % at 15 µM. Purified SirT5, succinyl-peptide AMC, trypsin-coupled fluorescence; in the data active = inhibition above about 15%
Target sequence (Q9NXA8 whole entry, looked up): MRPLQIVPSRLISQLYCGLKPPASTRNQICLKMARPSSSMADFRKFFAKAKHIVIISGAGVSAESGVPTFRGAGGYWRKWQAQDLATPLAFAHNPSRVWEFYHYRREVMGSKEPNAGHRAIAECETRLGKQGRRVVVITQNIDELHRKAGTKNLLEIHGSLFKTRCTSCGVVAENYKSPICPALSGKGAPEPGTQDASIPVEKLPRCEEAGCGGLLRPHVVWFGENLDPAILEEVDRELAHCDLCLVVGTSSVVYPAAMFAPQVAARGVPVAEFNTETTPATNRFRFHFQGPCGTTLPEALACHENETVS
CASP6 VEID inh: human caspase-6 inhibitors, primary screen, biochemical, VEID-R110 fluorescence, single point, set 2. inhibition, % at 12.5 µM. AID 686996, 2013. purified caspase-6, Z-VEID-R110 cleavage fluorescence. P55212. 0.53% of 350,000 active;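 active = mean inhibition across replicates at least about 35%, with every replicate also reaching that limit, limit read from the data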
NSD2 HMT inh: NSD2 histone methyltransferase inhibitors, primary screen, biochemical, AlphaScreen, single concentration, set 2; Histone-lysine N-methyltransferase NSD2 (Homo sapiens), O96028; NSD2 peptide methylation, 120 min; inhibition, % at 12.5 µM; 0.54% of 310,000 active; in the data active = inhibition above about 50%
AlphaScreen art: AlphaScreen signal interference with preloaded methylated product, dose response, artefact control for NSD2 inhibitor project, biochemical, cherry-picked samples | shares compounds with NSD2 HMT inh | AlphaScreen artifact counterscreen, preloaded methylated H4 peptide | AC35, µM (top dose mostly 10 µM) | 9.4% of 1,500 active; call rule not given here
Large screens that a line does not name were inactive (follow-up assays come after a bar, where shown).

COc1ccc(CC(=O)OCC(=O)Nc2ccc(Cl)c(S(=O)(=O)N(C)C)c2)cc1	none
Cc1c(/C(O)=C2/C(=O)C(=O)N(CCN3CCOCC3)C2c2ccco2)cnn1-c1ccccc1 (stereo not given)	none
Cc1cc(/C=C(/C#N)c2nc3ccccc3[nH]2)c(C)n1-c1cc(C(=O)O)cc(C(=O)O)c1	NSD2 HMT inh 76.2 (no result: FGF22 binding, CASP6 VEID inh) | AlphaScreen art inactive
Cn1c(=O)c(-c2ccccc2)nc2ccccc21	NSD2 HMT inh 126.5 (no result: FGF22 binding, SIRT5 block, CASP6 VEID inh) | AlphaScreen art inactive
Cc1nc2nc(N)nc(OCc3ccccc3)c2nc1C	none
COC(=O)c1ccc(/C=N/N2CCN(Cc3ccccc3)CC2)cc1	NSD2 HMT inh 51.6 (no result: FGF22 binding, UCH37 inh, SIRT5 block, CASP6 VEID inh) | AlphaScreen art inactive
O=C(CCc1ccccc1)Nc1ccc(S(=O)(=O)Nc2nccs2)cc1	none
O=C(CC(=O)Nc1ccc(Cl)cc1)N/N=C\c1cccc(F)c1	NSD2 HMT inh 112.6 (no result: UCH37 inh) | AlphaScreen art inactive
CC[n+]1c(/C=C/Nc2ccccc2)oc2ccccc21	NSD2 HMT inh 80.7 (no result: FGF22 binding, SIRT5 block, CASP6 VEID inh) | AlphaScreen art inactive
COc1ccccc1NC(=O)Nc1ccc2c(c1)C(=O)N(C)C[C@@H](OC)[C@@H](C)CN[C@H](C)CO2	none (no result: FGF22 binding, UCH37 inh, CASP6 VEID inh, NSD2 HMT inh)
O=C1C(=O)C(Cl)=C(Cl)C(Cl)=C1Cl	NSD2 HMT inh 90.6 (no result: FGF22 binding, UCH37 inh, SIRT5 block, CASP6 VEID inh) | AlphaScreen art inactive
CCOc1ccc2[nH]c3c(NCCN(CC)CC)ncnc3c2c1	NSD2 HMT inh 103.2 | AlphaScreen art inactive
COc1ccccc1S(=O)(=O)N[C@@H]1C=C[C@@H](CC(=O)N2CCCCC2)O[C@H]1CO	none (no result: UCH37 inh, NSD2 HMT inh)
COc1ccc(/C=C2/C(=O)N(c3c(F)c(F)c(F)c(F)c3F)N=C2C)cc1	NSD2 HMT inh 58.2 | AlphaScreen art inactive
COc1cc(/C=C2\C(=O)ON=C2c2ccc(Cl)cc2)ccc1O	NSD2 HMT inh 60.9 | AlphaScreen art inactive
Cc1noc(C)c1NC(=O)N[C@@H]1CC[C@@H](CCNC(=O)C2CCCCC2)O[C@H]1CO	none (no result: UCH37 inh, NSD2 HMT inh)
O=C(COC(=O)c1ccc(OC(F)(F)F)cc1)NCCN1C(=O)CSC1=O	none
C[C@@H]1CN([C@H](C)CO)C(=O)c2cc(C#CCc3ccccc3)cnc2O[C@@H]1CN(C)Cc1cccnc1	none (no result: UCH37 inh, NSD2 HMT inh)
CCN=c1scc(-c2ccco2)n1N=Cc1ccc(O)cc1	none (no result: FGF22 binding, SIRT5 block, CASP6 VEID inh, NSD2 HMT inh)
Cc1cc2c(N)cccc2nn1	NSD2 HMT inh 98.8 (no result: FGF22 binding, UCH37 inh, SIRT5 block, CASP6 VEID inh) | AlphaScreen art inactive
COc1ccc2c3c([nH]c2c1)[C@@H](CO)NCC31CCN(C(=O)c2ccccc2)CC1	none (no result: UCH37 inh, NSD2 HMT inh)
COCCn1c(N)c(N(Cc2ccccc2)C(=O)c2cc(=O)[nH]c3ccccc23)c(=O)[nH]c1=O	NSD2 HMT inh 93.3 | AlphaScreen art inactive
O=C(O)c1cccc(-n2cccc2/C=C\[N+](=O)[O-])c1	NSD2 HMT inh 68.7 (no result: CASP6 VEID inh) | AlphaScreen art inactive
COC(=O)c1ccccc1NC1=C/C(=N\S(=O)(=O)c2ccc(C(=O)O)cc2)c2ccccc2C1=O	UCH37 inh 89.6, NSD2 HMT inh 151.2 (no result: FGF22 binding, SIRT5 block, CASP6 VEID inh) | AlphaScreen art 8.09µM
COc1ccc(NC(=O)N(C)C[C@@H]2OCCCC[C@@H](C)Oc3ccc(NC(=O)Nc4ccc(C(F)(F)F)cc4)cc3C(=O)N([C@@H](C)CO)C[C@H]2C)cc1	none (no result: UCH37 inh, NSD2 HMT inh)
O=C(OCc1cccc2ccccc12)C1CC(=O)N(c2ccccc2)C1 (stereo not given)	NSD2 HMT inh 79.0 (no result: FGF22 binding) | AlphaScreen art inactive
CC(C)CC#Cc1ccc2c(c1)O[C@H](CN(C)C(=O)C1CCC1)[C@@H](C)CN([C@@H](C)CO)S2(=O)=O	none (no result: UCH37 inh, NSD2 HMT inh)
CN(C)CCCNC(=O)C[C@H]1CC[C@@H]2[C@H](COC[C@H](O)CN2CC2CCCCC2)O1	none (no result: FGF22 binding, UCH37 inh, NSD2 HMT inh)
CNCc1ccccc1Sc1cc(O)ccc1O	none (no result: FGF22 binding, SIRT5 block, CASP6 VEID inh)
Cc1ccc(S(=O)(=O)/N=C2\C=C(Nc3cccc(C(=O)O)c3)C(=O)c3ccccc32)cc1	CASP6 VEID inh 99.4, NSD2 HMT inh 171.8 (no result: UCH37 inh) | AlphaScreen art inactive
CCCCCC(=O)Nc1cc(S(=O)(=O)N2CCCCC2)ccc1N1CCCCC1	none

Compound activity as filed in PubChem BioAssay.
